In ChEMBL document CHEMBL1153559, “Role of a sodium-dependent symporter homologue in the thermosensitivity of beta-lactam antibiotic resistance and cell wall composition in Staphylococcus aureus” (2008):
Values after ≈ are worked out from the molar mass of the structure shown. Bridge positions count the residues as written; N and C are the ends. Square brackets hold non-standard residues; d marks the D form. Peptide text beside a SMILES is read from it. * marks the point of attachment. Ileψ(thiazoline)Cys = CC[C@H](C)[C@H](N)C1=N[C@H](C(=O)*)CS1; dOrn = NCCC[C@@H](N)C(=O)O

What was measured:
Assay type in all cases: functional
[1] = tested on: Staphylococcus aureus; experiment: Antimicrobial activity against methicillin-resistant Staphylococcus aureus COL at 37 degC by population analysis method
Summary of the method: (§1)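 Population analysis: S. aureus cultures were grown overnight in TSB, then plated at different cell concentrations on agar containing twofold serial methicillin concentrations. Colonies were counted after 48 h of incubation at 37 or 42°C, giving a methicillin resistance profile.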

[2] = tested on: Staphylococcus aureus; experiment: Antimicrobial activity against methicillin-resistant Staphylococcus aureus COL at 42 degC by population analysis method; summary of the method: as §1
[3] = tested on: Staphylococcus aureus; experiment: Antimicrobial activity against methicillin-resistant Staphylococcus aureus COL transposon mutant C245 harboring Tn551 gene at 42 degC by population analysis method; summary of the method: as §1
[4] = tested on: Staphylococcus aureus; experiment: Antimicrobial activity against SCCmec type 1 methicillin-resistant Staphylococcus aureus COL RUSA11 expressing symporter gene smr1 at 42 degC incubated for 24 hrs by E-test; settings: COL RUSA11, 24 h
[5] = tested on: Staphylococcus aureus; experiment: Antimicrobial activity against SCCmec type 1 methicillin-resistant Staphylococcus aureus COL E2125 expressing symporter gene smr1 at 37 degC incubated for 24 hrs by E-test; settings: COL E2125, 24 h
[6] = tested on: Staphylococcus aureus; experiment: Antimicrobial activity against SCCmec type 4 methicillin-resistant Staphylococcus aureus COL MW2 expressing symporter gene smr1 at 37 degC incubated for 24 hrs by E-test; settings: COL MW2, 24 h
[7] = tested on: Staphylococcus aureus; experiment: Antimicrobial activity against SCCmec type 1 methicillin-resistant Staphylococcus aureus COL C245Td expressing symporter gene smr1 at 42 degC incubated for 24 hrs by E-test
[8] = tested on: Staphylococcus aureus; experiment: Antimicrobial activity against SCCmec type 3 methicillin-resistant Staphylococcus aureus COL 301 expressing symporter gene smr1 at 42 degC incubated for 24 hrs by E-test; settings: COL 301, 24 h
[9] = tested on: Staphylococcus aureus; experiment: Antimicrobial activity against SCCmec type 1 methicillin-resistant Staphylococcus aureus COL E2125 expressing symporter gene smr1 at 42 degC incubated for 24 hrs by E-test; settings: COL E2125, 24 h
[10] = tested on: Staphylococcus aureus; experiment: Antimicrobial activity against SCCmec type 4 methicillin-resistant Staphylococcus aureus COL MW2 expressing symporter gene smr1 at 42 degC incubated for 24 hrs by E-test; settings: COL MW2, 24 h
[11] = tested on: Staphylococcus aureus; experiment: Antimicrobial activity against SCCmec type 1 methicillin-resistant Staphylococcus aureus COL D19455-T2 expressing symporter gene smr1 at 37 degC incubated for 24 hrs by E-test; settings: COL D19455-T2, 24 h
[12] = tested on: Staphylococcus aureus; experiment: Antimicrobial activity against SCCmec type 3 methicillin-resistant Staphylococcus aureus COL 301-T6 expressing symporter gene smr1 at 42 degC incubated for 24 hrs by E-test; settings: COL 301-T6, 24 h
[13] = tested on: Staphylococcus aureus; experiment: Antimicrobial activity against SCCmec type 1 methicillin-resistant Staphylococcus aureus COL 319 expressing symporter gene smr1 at 42 degC incubated for 24 hrs by E-test; settings: COL 319, 24 h
[14] = tested on: Staphylococcus aureus; experiment: Antimicrobial activity against SCCmec type 1 methicillin-resistant Staphylococcus aureus COL 404-T3 expressing symporter gene smr1 at 37 degC incubated for 24 hrs by E-test; settings: COL 404-T3, 24 h
[15] = tested on: Staphylococcus aureus; experiment: Antimicrobial activity against SCCmec type 1 methicillin-resistant Staphylococcus aureus COL E3005-T4 expressing symporter gene smr1 at 42 degC incubated for 24 hrs by E-test; settings: COL E3005-T4, 24 h
[16] = tested on: Staphylococcus aureus; experiment: Antimicrobial activity against SCCmec type 1 methicillin-resistant Staphylococcus aureus COL D19455 expressing symporter gene smr1 at 42 degC incubated for 24 hrs by E-test; settings: COL D19455, 24 h
[17] = tested on: Staphylococcus aureus; experiment: Antimicrobial activity against SCCmec type 1 methicillin-resistant Staphylococcus aureus COL C245Td expressing symporter gene smr1 at 37 degC incubated for 24 hrs by E-test
[18] = tested on: Staphylococcus aureus; experiment: Antimicrobial activity against SCCmec type 1 methicillin-resistant Staphylococcus aureus COL RUSA11 expressing symporter gene smr1 at 37 degC incubated for 24 hrs by E-test; settings: COL RUSA11, 24 h
[19] = tested on: Staphylococcus aureus; experiment: Antimicrobial activity against SCCmec type 3 methicillin-resistant Staphylococcus aureus COL 301 expressing symporter gene smr1 at 37 degC incubated for 24 hrs by E-test; settings: COL 301, 24 h
[20] = tested on: Staphylococcus aureus; experiment: Antimicrobial activity against SCCmec type 1 methicillin-resistant Staphylococcus aureus COL E3005 expressing symporter gene smr1 at 42 degC incubated for 24 hrs by E-test; settings: COL E3005, 24 h
[21] = tested on: Staphylococcus aureus; experiment: Antimicrobial activity against SCCmec type 3 methicillin-resistant Staphylococcus aureus COL 301-T6 expressing symporter gene smr1 at 37 degC incubated for 24 hrs by E-test; settings: COL 301-T6, 24 h
[22] = tested on: Staphylococcus aureus; experiment: Antimicrobial activity against SCCmec type 1 methicillin-resistant Staphylococcus aureus COL 404 expressing symporter gene smr1 at 42 degC incubated for 24 hrs by E-test; settings: COL 404, 24 h
[23] = tested on: Staphylococcus aureus; experiment: Antimicrobial activity against SCCmec type 1 methicillin-resistant Staphylococcus aureus COL E2125-T2 expressing symporter gene smr1 at 37 degC incubated for 24 hrs by E-test; settings: COL E2125-T2, 24 h
[24] = tested on: Staphylococcus aureus; experiment: Antimicrobial activity against SCCmec type 4 methicillin-resistant Staphylococcus aureus COL MW2-T expressing symporter gene smr1 at 42 degC incubated for 24 hrs by E-test
[25] = tested on: Staphylococcus aureus; experiment: Antimicrobial activity against SCCmec type 4 methicillin-resistant Staphylococcus aureus COL MW2-T expressing symporter gene smr1 at 37 degC incubated for 24 hrs by E-test
[26] = tested on: Staphylococcus aureus; experiment: Antimicrobial activity against SCCmec type 1 methicillin-resistant Staphylococcus aureus COL D19455-T2 expressing symporter gene smr1 at 42 degC incubated for 24 hrs by E-test; settings: COL D19455-T2, 24 h
[27] = tested on: Staphylococcus aureus; experiment: Antimicrobial activity against SCCmec type 1 methicillin-resistant Staphylococcus aureus COL RUSA11-T3 expressing symporter gene smr1 at 42 degC incubated for 24 hrs by E-test; settings: COL RUSA11-T3, 24 h
[28] = tested on: Staphylococcus aureus; experiment: Antimicrobial activity against SCCmec type 1 methicillin-resistant Staphylococcus aureus COL RUSA11-T3 expressing symporter gene smr1 at 37 degC incubated for 24 hrs by E-test; settings: COL RUSA11-T3, 24 h
[29] = tested on: Staphylococcus aureus; experiment: Antimicrobial activity against SCCmec type 1 methicillin-resistant Staphylococcus aureus COL 319-T1 expressing symporter gene smr1 at 42 degC incubated for 24 hrs by E-test; settings: COL 319-T1, 24 h
[30] = tested on: Staphylococcus aureus; experiment: Antimicrobial activity against SCCmec type 1 methicillin-resistant Staphylococcus aureus COL E3005 expressing symporter gene smr1 at 37 degC incubated for 24 hrs by E-test; settings: COL E3005, 24 h
[31] = tested on: Staphylococcus aureus; experiment: Antimicrobial activity against SCCmec type 1 methicillin-resistant Staphylococcus aureus COL 404 expressing symporter gene smr1 at 37 degC incubated for 24 hrs by E-test; settings: COL 404, 24 h
[32] = tested on: Staphylococcus aureus; experiment: Antimicrobial activity against SCCmec type 1 methicillin-resistant Staphylococcus aureus COL 319 expressing symporter gene smr1 at 37 degC incubated for 24 hrs by E-test; settings: COL 319, 24 h
[33] = tested on: Staphylococcus aureus; experiment: Antimicrobial activity against SCCmec type 1 methicillin-resistant Staphylococcus aureus COL E2125-T2 expressing symporter gene smr1 at 42 degC incubated for 24 hrs by E-test; settings: COL E2125-T2, 24 h
[34] = tested on: Staphylococcus aureus; experiment: Antimicrobial activity against SCCmec type 1 methicillin-resistant Staphylococcus aureus COL 404-T3 expressing symporter gene smr1 at 42 degC incubated for 24 hrs by E-test; settings: COL 404-T3, 24 h
[35] = tested on: Staphylococcus aureus; experiment: Antimicrobial activity against SCCmec type 1 methicillin-resistant Staphylococcus aureus COL E3005-T4 expressing symporter gene smr1 at 37 degC incubated for 24 hrs by E-test; settings: COL E3005-T4, 24 h
[36] = tested on: Staphylococcus aureus; experiment: Antimicrobial activity against SCCmec type 1 methicillin-resistant Staphylococcus aureus COL 319-T1 expressing symporter gene smr1 at 37 degC incubated for 24 hrs by E-test; settings: COL 319-T1, 24 h
[37] = tested on: Staphylococcus aureus; experiment: Antimicrobial activity against SCCmec type 1 methicillin-resistant Staphylococcus aureus COL D19455 expressing symporter gene smr1 at 37 degC incubated for 24 hrs by E-test; settings: COL D19455, 24 h

CC[C@H](C)[C@H](N)C1=N[C@H](C(=O)N[C@@H](CC(C)C)C(=O)N[C@H](CCC(=O)O)C(=O)N[C@H](C(=O)N[C@H]2CCCCNC(=O)[C@H](CC(N)=O)NC(=O)[C@@H](CC(=O)O)NC(=O)[C@H](Cc3cnc[nH]3)NC(=O)[C@@H](Cc3ccccc3)NC(=O)[C@H]([C@@H](C)CC)NC(=O)[C@@H](CCCN)NC2=O)[C@@H](C)CC)CS1 [BACITRACIN] ({Ileψ(thiazoline)Cys}-L[dE]IK[dOrn]I[dF]H[dD]N; lactam 4-C)
MIC [1]: 50 µg/mL (≈ 35.1 µM) | MIC [2]: 50 µg/mL (≈ 35.1 µM)

C[C@@H]1O[C@@H]1P(=O)(O)O [FOSFOMYCIN]
MIC [1]: 50 µg/mL (≈ 362 µM) | MIC [2]: 25 µg/mL (≈ 181 µM)

CN(C)[C@@H]1C(O)=C(C(N)=O)C(=O)[C@@]2(O)C(O)=C3C(=O)c4c(O)cccc4[C@@](C)(O)[C@H]3C[C@@H]12 [TETRACYCLINE]
MIC [1]: 100 µg/mL (≈ 225 µM) | MIC [2]: 100 µg/mL (≈ 225 µM)

CN[C@H](CC(C)C)C(=O)N[C@H]1C(=O)N[C@@H](CC(N)=O)C(=O)N[C@H]2C(=O)N[C@H]3C(=O)N[C@H](C(=O)N[C@H](C(=O)O)c4cc(O)cc(O)c4-c4cc3ccc4O)[C@H](O)c3ccc(c(Cl)c3)Oc3cc2cc(c3O[C@@H]2O[C@H](CO)[C@@H](O)[C@H](O)[C@H]2O[C@H]2C[C@](C)(N)[C@H](O)[C@H](C)O2)Oc2ccc(cc2Cl)[C@H]1O [VANCOMYCIN]
MIC [1]: 1.5 µg/mL (≈ 1.04 µM) | MIC [2]: 3 µg/mL (≈ 2.07 µM)

N[C@@H]1CONC1=O [CYCLOSERINE]
MIC [1]: 50 µg/mL (≈ 490 µM) | MIC [2]: 50 µg/mL (≈ 490 µM)

COc1cccc(OC)c1C(=O)N[C@@H]1C(=O)N2[C@@H]1SC(C)(C)[C@@H]2C(=O)O [METHICILLIN]
MIC [3]: 400 µg/mL (≈ 1050 µM)

Cc1onc(-c2ccccc2)c1C(=O)N[C@@H]1C(=O)N2[C@@H]1SC(C)(C)[C@@H]2C(=O)O [OXACILLIN]
MIC [4]: 0.19 µg/mL (≈ 0.473 µM) | MIC [5]: 1 µg/mL (≈ 2.49 µM) | MIC [6]: 0.75 µg/mL (≈ 1.87 µM) | MIC [7]: > 256 µg/mL | MIC [8]: 1 µg/mL (≈ 2.49 µM) | MIC [9]: 0.25 µg/mL (≈ 0.623 µM) | MIC [10]: 0.75 µg/mL (≈ 1.87 µM) | MIC [11]: 64 µg/mL (≈ 159 µM) | MIC [12]: 16 µg/mL (≈ 39.9 µM) | MIC [13]: 0.75 µg/mL (≈ 1.87 µM) | MIC [14]: > 256 µg/mL | MIC [15]: 0.38 µg/mL (≈ 0.947 µM) | MIC [16]: 0.25 µg/mL (≈ 0.623 µM) | MIC [17]: > 256 µg/mL | MIC [18]: 0.5 µg/mL (≈ 1.25 µM) | MIC [19]: > 256 µg/mL | MIC [20]: 0.5 µg/mL (≈ 1.25 µM) | MIC [21]: > 256 µg/mL | MIC [22]: 1 µg/mL (≈ 2.49 µM) | MIC [23]: 128 µg/mL (≈ 319 µM) | MIC [24]: 0.75 µg/mL (≈ 1.87 µM) | MIC [25]: 8 µg/mL (≈ 19.9 µM) | MIC [26]: 0.25 µg/mL (≈ 0.623 µM) | MIC [27]: 0.25 µg/mL (≈ 0.623 µM) | MIC [28]: 4 µg/mL (≈ 9.96 µM) | MIC [29]: > 256 µg/mL | MIC [30]: 1.5 µg/mL (≈ 3.74 µM) | MIC [31]: > 256 µg/mL | MIC [32]: > 256 µg/mL | MIC [33]: 0.5 µg/mL (≈ 1.25 µM) | MIC [34]: > 256 µg/mL | MIC [35]: 12 µg/mL (≈ 29.9 µM) | MIC [36]: > 256 µg/mL | MIC [37]: 1 µg/mL (≈ 2.49 µM)
